# Rows were chosen to be rich in hits. Some 3.7% of all compounds tested hit in one or more screens of this group.
# NR3A LBD binder = modulators (binders) of human NR3A ligand-binding domain; AID 1259313; 340,000 compounds, 2.5% hits; Tm shift relative to glycine control, % at 25 µM; NR3A LBD differential scanning fluorimetry, Tm shift; 0% = protein alone, 100% = glycine-bound protein;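 active means melting temperature shift of at least 10% of the positive control shift, at one fixed dose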
# proCasp3 act = procaspase-3 (human) activation; recombinant procaspase-3 D3A, Ac-DEVD-pNA absorbance 405 nm; activation, % at 8.5 µM; 330,000 compounds, 0.11% hits; AID 463141;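 active means activation above the mean of all tested compounds plus 3 SD, cut at about 21% in these data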
# Target sequence (P42574 whole entry D9A/D28A/D175A): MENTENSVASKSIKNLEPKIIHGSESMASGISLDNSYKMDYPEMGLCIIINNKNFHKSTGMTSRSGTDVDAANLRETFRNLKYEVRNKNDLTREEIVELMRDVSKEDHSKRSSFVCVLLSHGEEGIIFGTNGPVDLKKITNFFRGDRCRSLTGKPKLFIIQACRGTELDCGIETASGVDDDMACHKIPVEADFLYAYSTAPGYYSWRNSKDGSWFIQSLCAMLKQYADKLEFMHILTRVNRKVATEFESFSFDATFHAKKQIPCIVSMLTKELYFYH
#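 Compound: 8.5 µM single point, 0.8% DMSO / Material: Autoprocessing-dead procaspase-3 D3A mutant enzyme / Timing: 1 h preincubation plus 2 h reaction at 25 °C / Medium: Zinc-free HEPES/NaCl buffer with 0.01% Triton X-100 at pH 7.4 / Technique: 405 nm absorbance of p-nitroaniline, reads at 0 and 120 min / Repeats: one well per compound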
# MPTP block = blocks calcium-induced mitochondrial swelling; inhibition, % at 10 µM; 360,000 compounds, 1.4% hits; isolated mouse mitochondria, Ca2+ swelling absorbance, 30 min;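 active means inhibition of 50% or more, scaled per plate between neutral and stimulator controls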
# proCasp7 act = activates human procaspase-7, counter-screen for procaspase-3 activators; 330,000 compounds, 0.093% hits; activation, % at 8.5 µM; AID 463210; recombinant procaspase-7, Ac-DEVD-pNA absorbance 405 nm; D23A/D198A/D206A triple mutant, cannot self-cleave; scale: DMSO 0, 5 µM enzyme 100;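 active means percent activation above the screen-wide mean plus 3 SD, cut at about 25% in these data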
# Target sequence (P55210 whole entry D23A/D198A/D206A): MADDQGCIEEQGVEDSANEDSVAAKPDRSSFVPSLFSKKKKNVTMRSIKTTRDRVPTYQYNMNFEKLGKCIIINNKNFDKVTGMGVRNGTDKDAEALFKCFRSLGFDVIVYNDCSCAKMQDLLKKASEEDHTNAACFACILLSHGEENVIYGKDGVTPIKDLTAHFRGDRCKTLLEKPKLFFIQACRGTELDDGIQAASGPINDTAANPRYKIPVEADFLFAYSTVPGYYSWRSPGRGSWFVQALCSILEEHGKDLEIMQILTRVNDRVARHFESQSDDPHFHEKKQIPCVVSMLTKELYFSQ
#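 Replicates: singlicate. Assay system: Procaspase-7 triple mutant (PC-7 D3A). Signal: 405 nm absorbance of p-nitroaniline. Times: 1 h preincubation, 2 h reaction. Buffer or medium: Zinc-free HEPES pH 7.4 with 300 mM NaCl, 0.01% Triton X-100. Also added: DEVD-pNA substrate. Benchmarks: DMSO wells as 0%, DMSO with 5 µM added PC-7 as 100%.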
# aDG glyco act = alpha-DG glycosylation activation | activation, % at 10 µM | Pro5-aDG cells, alpha-DG glycosylation AlphaScreen (IIH6); 0% Pro5, 100% B10-LARGE cell signal | AID 624168 | 360,000 compounds, 0.22% hits;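 active means activation of at least 8% versus controls, or a plate z-score of at least 8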;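 further: Pro5 are CHO cells carrying HIG-tagged alpha-DG that lacks glycosylation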
# MPTP counter = Rhodamine 123 counter-screen of mitochondrial pore hits; shares compounds with MPTP block; isolated mitochondria, membrane potential, Rhodamine 123 fluorescence; inhibition, % at 10 µM; 5,000 compounds, 78% hits; AID 624504; in the data active means inhibition above about 22%
# MPTP abs DR = dose response confirmation of mitochondrial permeability transition pore inhibitors. shares compounds with MPTP block. isolated mitochondria swelling, absorbance. IC50, µM. 780 compounds, 58% hits; in the data active means IC50 below about 20 µM
# MPTP counter DR = MPTP inhibitor counter-screen activity, dose response; shares compounds with MPTP block; IC50, µM; AID 651564; 780 compounds, 49% hits; isolated mitochondria counterscreen, fluorescence read-out; in the data active means IC50 below about 80 µM
# Hits are given with their value; n = inactive; x = not tested or not shown.
SMILES,NR3A LBD binder,proCasp3 act,MPTP block,proCasp7 act,aDG glyco act,MPTP counter,others
O=C(O)c1ccc(Nc2nc3ccccc3nc2NS(=O)(=O)c2ccc(F)cc2)cc1,n,n,75.3,n,n,70.2,
NC(N)=NN=C(c1ccc(F)cc1)c1ccc(C(F)(F)F)cc1,n,x,70,x,n,n,MPTP abs DR=4.8;MPTP counter DR=41
Cc1ccc(C(=O)c2ccccc2C(=O)OCC(=O)Nc2ccc(SC(F)F)cc2)cc1,n,n,n,n,n,x,
CCCCN(CCCC)S(=O)(=O)c1ccc(NC(=O)c2cccs2)cc1,n,n,86,n,n,72,
CC(CNC(=O)[C@@H](Cc1ccccc1)NC(=O)CC[C@H]1O[C@@H](n2ccc(=O)[nH]c2=O)[C@H](O)[C@@H]1O)c1ccccc1 (some centres not stated),x,x,n,x,n,x,
O=C1/C(=C/c2ccc(O)c(O)c2)SC(=S)N1Nc1ccccc1,16.4,x,100.9,x,n,55.8,
Cc1cccc(C)c1OCC(O)CN1CCC(CN2C(=O)c3cccc4cccc(c34)C2=O)CC1 (configuration not stated),n,n,62.2,n,n,n,
Cc1ccc(C)c(NC(=O)CCCCCCCCCCC2COCCO2)c1 (configuration not stated),n,n,n,n,n,x,
N#CC1=C(SCC(=O)NC23CC4CC(CC(C4)C2)C3)NC(=O)C(C#N)C12CCCCC2 (configuration not stated),12,n,80,n,n,87,
CN(C)S(=O)(=O)c1cccc(NC(=S)Nc2ccc(Cl)cc2Cl)c1,n,n,90,n,n,93,
O=C(Nc1ccc(Cl)c(Cl)c1)Nc1ccccc1O,466.3,n,97.8,n,n,64.2,
Cn1c(C(=O)NN)cc2cc(OCc3ccccc3)ccc21,n,n,n,n,n,x,
Cc1ccc(N(CC(=O)N/N=C/c2ccc(OC3CSC3)cc2)S(=O)(=O)c2ccccc2)cc1,n,n,n,n,n,x,
OC(COc1ccc(Cl)cc1)CN1C2=NCCCN2c2ccccc21 (configuration not stated),n,n,70.2,n,n,n,MPTP abs DR=18.5;MPTP counter DR=n
Cc1c(N=Nc2c(-c3ccc([N+](=O)[O-])cc3)[nH]n(C(N)=S)c2=O)cccc1[N+](=O)[O-],24.9,x,95.5,x,n,67.4,
Fc1ccc(C2c3cccn3CCN2C(=S)Nc2cccc(Br)c2)cc1 (configuration not stated),n,n,90.3,n,n,66.4,
CCCS(=O)(=O)NC(=O)C1(C)CCCN(C(=O)c2ccc3ccccc3c2)C1 (configuration not stated),x,x,n,x,n,x,
O=C(N/N=C/c1c(O)ccc2ccccc12)c1[nH]ncc1Br,29.7,n,54.7,n,n,55.4,
CCOC(=O)CSc1nnc(Cc2ccc(OC)cc2)n1-c1ccccc1,n,n,n,n,n,x,
COc1ccc(-c2csc(-c3cccnc3)n2)cc1C,n,n,n,n,n,x,
O=C1CCCN2N=C(SCC(=O)Nc3cccc(C(F)(F)F)c3)SC2=N1,n,n,74,n,n,74,
Cc1cc(C(=O)CSc2n[nH]c(N)n2)c(C)n1-c1cc(F)ccc1F,n,n,58.9,n,n,n,MPTP counter DR=n
CN(C)S(=O)(=O)c1cccc(NC(=S)Nc2cc(Cl)cc(Cl)c2)c1,11,n,88,n,n,93,
COCc1cc(SC2CCCCC2)nc(C)n1,n,n,n,n,n,x,
O=C(c1cc(S(=O)(=O)N2CCCCC2)ccc1Cl)N1CCOCC1,n,n,n,n,n,x,
SMILES,NR3A LBD binder,proCasp3 act,MPTP block,proCasp7 act,aDG glyco act,MPTP counter,others
CN(NC(=O)C(=O)NCc1ccco1)C(=O)Nc1ccc(Cl)cc1,x,x,85.0,x,n,109.0,
O=S(=O)(Nc1ccccc1O)c1ccc(-c2ccccc2)cc1,n,n,84,n,n,90,
CC(C)S(=O)(=O)c1csc(NC(=O)Nc2cc(Cl)ccc2Cl)c1Cl,n,n,86.1,n,n,76.1,
CN(C)CCNS(=O)(=O)c1ccc(N2CCN(c3ccc(F)cc3)CC2)c([N+](=O)[O-])c1,n,n,50.5,n,9.1,n,MPTP abs DR=7.13;MPTP counter DR=20.3
CC1(c2nnnn2-c2ccc3c(c2)OCCO3)CCC(=O)N1Cc1cccnc1 (configuration not stated),x,x,n,x,n,x,
Cc1ccc(NC(=O)CSCC(=O)N(CCC(C)C)c2c(N)n(Cc3ccccc3)c(=O)[nH]c2=O)cc1,n,x,n,x,n,x,
O=C(/C=C/c1cn(-c2ccccc2)nc1-c1ccccc1)Nc1ccc(C(=O)O)cc1,n,n,n,n,n,x,
Cc1ccc(-n2cc(C(=O)c3cc(Cl)ccc3O)cc(C#N)c2=O)cc1,n,n,93.2,n,n,83.7,
CN(C)CCOc1ncnc2c1oc1ccccc12,n,n,n,n,n,x,
O=C(CNc1cccc(Br)c1)Nc1ccc(S(=O)(=O)N2CCCCC2)cc1,x,x,n,x,n,x,
Cn1c(=O)n(C)c2cc(S(=O)(=O)NCCc3ccccc3)ccc21,n,n,59.2,n,n,23.8,
COC(=O)C[C@H]1CC[C@H](NC(=O)c2ccc(F)cc2)[C@@H](CO)O1,x,x,n,x,n,x,
COc1ccc(CNCC(O)COc2cccc3c2OC(C)(C)C3)cc1 (configuration not stated),n,n,74.9,n,n,46.4,
CCNC(=S)NNC(=O)c1cc(-c2cccc(OCC)c2)nc2ccccc12,n,n,n,n,n,x,
CN(C)CCCN1c2ccccc2Sc2ccc(C(F)(F)F)cc21,n,n,102,n,n,n,
FC(F)(F)c1cc(-c2cccs2)n[nH]1,n,n,n,n,n,x,
Cc1ccc(-n2c(C)cc(C3=NNC(=NC4CC4)SC3)c2C)cc1C,n,n,79,n,n,83,
CCN(CC)C(=O)c1oc2ccc(S(=O)(=O)N3CC(C)CC(C)C3)cc2c1C (configuration not stated),n,n,51,n,n,75,
CCOC(=O)C1C(C(=O)OC)=C(c2ccc(F)cc2)c2ccccc2N1S(=O)(=O)C(F)(F)F (configuration not stated),n,n,n,n,n,x,
CCc1ccc(NC(=O)c2cc(S(=O)(=O)N3CCCC3)ccc2F)cc1,x,x,n,x,n,x,
CC(C)c1ccc(-c2cc(C(=O)N3N=C(C(F)F)CC3(O)C(F)F)c3ccccc3n2)cc1 (configuration not stated),34.7,n,76.7,n,n,96.7,
CCOC(=O)[C@]12CCCC=C1N(Cc1ccco1)C(=O)[C@H](CC(=O)NCCCCc1ccccc1)C2,x,x,n,x,n,x,
N#CCc1ccc(NS(=O)(=O)c2ccc(C3CCCCC3)cc2)cc1,n,n,82.0,n,n,95.5,
O=C(NC(=S)Nc1nc(-c2ccccc2)cs1)c1cncc(Br)c1,30.9,n,74.1,n,n,74.5,
Cn1c(=O)c2c(nc(NCCc3ccccc3)n2Cc2ccc(F)cc2)n(C)c1=O,n,n,n,n,n,x,

# Assay outcomes: PubChem BioAssay, several laboratories
